Calb biofilm kill = mixture kills Candida albicans biofilm cells. inhibition, % at 7.6 µM. C. albicans biofilm persisters + clotrimazole, fluorescence viability; primary screen in compound mixtures of four per well. AID 1242. 120,000 tested, 0.02% active;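 active = inhibition above 30.3% in the primary screen of four-compound pools, then above 30% when the compound was retested; inconclusive = passed the primary limit but could not be retested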;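 note: compounds exposed to preformed 24 h biofilms for 48 h; 0% = untreated biofilm control and 100% = clotrimazole plus chlorhexidine kill blank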
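Assay system: C. albicans biofilms / Medium: RPMI/MOPS medium, pH 7.0 / Schedule: biofilm formation 24 h, compound exposure 48 h, 37 °C / Measured by: Alamar Blue fluorescence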
ROMK mod = human ROMK K+ channel modulation, primary screen | B-score at 10 µM | AID 1918 | 130,000 tested, 2% active | Tet-inducible ROMK, thallium flux fluorescence; actives lie on both sides | P48048;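 active = signal ratio slope over the read window, or its plate-corrected B-score, at least 3 SD from the plate mean, either direction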;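 note: B-score of the F/F0 ratio slope over 7 to 12 s after thallium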
Target sequence (P48048 whole entry, looked up): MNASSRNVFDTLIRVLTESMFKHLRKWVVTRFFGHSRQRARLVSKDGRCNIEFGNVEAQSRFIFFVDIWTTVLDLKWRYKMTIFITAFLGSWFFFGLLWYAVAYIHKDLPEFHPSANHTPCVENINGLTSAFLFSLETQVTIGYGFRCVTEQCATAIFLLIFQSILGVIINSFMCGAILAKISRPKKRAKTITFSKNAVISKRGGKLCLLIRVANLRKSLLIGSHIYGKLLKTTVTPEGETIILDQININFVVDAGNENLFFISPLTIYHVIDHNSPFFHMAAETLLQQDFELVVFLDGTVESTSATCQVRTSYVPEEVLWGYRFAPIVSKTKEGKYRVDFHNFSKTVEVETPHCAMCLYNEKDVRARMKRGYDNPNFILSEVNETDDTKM
Pf gametocyte = P. falciparum stage V gametocyte viability inhibition. P. falciparum stage V gametocytes, ATP luminescence, 24 h. 150,000 tested, 0.065% active. inhibition, % at 10.9 µM;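 active = inhibition above the mean plus 3 SD of compounds within the control limits, set per campaign, cut at about 38% in these data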;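 note: 0% = DMSO wells and 100% = medium only without gametocytes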
ROMK hit retest = retested hit modulating human ROMK potassium channel. shares compounds with ROMK mod. ROMK thallium flux, fluorescence ratio; hits give low values. normalized thallium flux (F/F0 slope) at 10 µM. 3,000 tested, 54% active. AID 1917;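 active = Flux at 10 µM at least 3 SD below or above vehicle control mean in one or both replicates; inconclusive = no clear call, values can overlap the other calls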
An asterisk follows results filed as active; ? = inconclusive; · = no result given. This is one part of a sample in which hits are shown more often than they occur.

SMILES | Calb biofilm kill | ROMK mod | Pf gametocyte | ROMK hit retest
COC(=O)c1cc(NC(=O)c2ccc(OC)cc2)c(=O)oc1C | 9.1 | 0.776 | -0.4 | ·
OCC[C@@H]1C[C@@H](O)[C@H](O)[C@@]2(CCCc3ccccc3O2)O1 | · | · | 4.5 | ·
O=C(CSc1nc(O)cc(=O)n1-c1ccccc1)Nc1nc2ccccc2s1 | 32.6 | 0.489 | 4.7 | ·
CCOC(=O)C(NC(C)=O)C(=O)Nc1ccc(C(C)(C)C)cc1 (centres undefined) | 6.2 | 3.47* | · | 0.0823
CCOc1ccc(C(C)C)cc1S(=O)(=O)N1CCN(C(=O)c2ccco2)CC1 | · | · | -7.3 | ·
O=C(c1ccc(C(F)(F)F)cc1)N1CCC(=O)N(C(COCc2ccc(C(F)(F)F)cc2)Cc2ccccc2)CC1 (centres undefined) | 16.0 | -4.08* | · | 0.0655*
COc1ccc(C(=O)Nc2ccc3c(c2)nc(CCNC(C)=O)n3C)cc1 | · | 2.97* | · | 0.0749
Cc1ccc(N(C)C2=NC(=O)CS2)cc1Cl | · | · | 2.2 | ·
C=CCCC(=O)Nc1ccc(Br)cn1 | 10.2 | 2.55* | 33.8 | 0.0761
COc1ccc(CC(=O)N2CCCc3ccccc32)cc1 | · | · | · | 0.0774
Cc1cccc(COCC(Cc2ccccc2)N2CCN(C(=O)c3ccc(C(F)(F)F)cc3)CCC2=O)c1 (centres undefined) | -4.4 | -1.26 | · | ·
CC1Cc2ccccc2N1C(=O)CSc1nnc(Cc2ccccc2)n1CCc1ccccc1 (centres undefined) | · | -3.86* | · | 0.0624*
COc1ccccc1C(=O)Nc1ccc2c(c1)nc(CCNC(C)=O)n2C | · | 0.366 | · | ·
Cc1oc(-c2cc(F)ccc2F)nc1CN1CCN(c2ncnc3ccccc23)CC1 | 21.5 | -0.00457 | 9.5 | ·
CCCNC(=O)Nc1nccs1 | · | 1.69* | -8.5 | ?
COc1ccc(CN2CCNC(=O)C2CC(=O)N2CCCCO2)cc1OC (centres undefined) | 12.7 | 0.148 | 17.1 | ·
CC(Oc1ccc(Cl)cc1Cl)C(=O)OCn1nnc2ccccc2c1=O (centres undefined) | · | 3.69* | · | 0.0825
CCOC(=O)c1cnc2ccc(OCC)cc2c1NCc1cccnc1 | -13.4 | 3.68* | 16.7 | 0.0893
Cc1ccc(C(=O)N2CCc3ccccc32)o1 | 4.2 | -0.514 | 2.2 | ·
CCCOc1ccc(-c2cc(C(=O)NCC3CCCO3)c3ccccc3n2)cc1 (centres undefined) | 9.6 | -4.17* | 2.2 | ?
CC(C(=O)NCc1ccccc1Cl)n1cc([N+](=O)[O-])cn1 (centres undefined) | · | · | 5.4 | ·
CC(=O)OCC(OC(C)=O)C(OC(C)=O)C(OC(C)=O)C(=O)Nc1ccccc1 (centres undefined) | 10.3 | -1.01 | 16.7 | ·
N#Cc1ccc2c(c1)nc1ccccn12 | 16.5 | · | 6.6 | ·
O=C(C[n+]1cccc(CNC(=O)c2ccc(OC(F)F)cc2)c1)Nc1ccc(SC(F)F)cc1 | 14.1 | -4.03* | -3.9 | 0.0705
COc1ccc(OC)c(Nc2ncnc3sc(-c4ccccc4)cc23)c1 | 21.5 | · | · | ·
SMILES | Calb biofilm kill | ROMK mod | Pf gametocyte | ROMK hit retest
CCc1cc(C(=O)N/N=C/c2c(C)[nH]c3ccccc23)cs1 | 9.1 | -1.81 | · | ·
C/C(=N/NC(=O)CNC(=O)CCc1ccccc1)c1ccc(Cl)c(Cl)c1 | 13.7 | -0.576 | -12.5 | ·
COc1ncnc2c1NC1=C(S2)C(=NCCC(=O)O)CC(C)(C)C1 | · | · | · | 0.0496*
CCOC(=O)c1c(C)n(C)c2ccc(OC)c(NC(=O)CN3CCCCC3)c12 | · | -4.08* | · | 0.0562*
O=C1[C@H]2[C@@H](C3CC3)N3C(=O)CN(Cc4ccccn4)C(=O)[C@@]3(Cc3ccccc3)[C@H]2C(=O)N1c1ccccc1 | · | · | 4.7 | ·
COc1ccc(NC(=O)CCCN2C(=O)/C(=C\c3ccco3)SC2=S)cc1 | 15.8 | -0.498 | -7.4 | ·
N#Cc1nc(-c2cccs2)oc1NCc1ccccc1 | · | -3.62* | · | 0.0541*
CCc1ccccc1NC(=O)C1C2C=CC(O2)C1C(=O)O (centres undefined) | · | · | 19.1 | ·
COC(=O)N/N=C/c1cn(Cc2ccccc2Cl)c2ccccc12 | 11.3 | -1.05 | 8.9 | ·
COc1ccc(CCC(C)NC2C3CC4CC(C3)CC2C4)cc1 (centres undefined) | · | · | -24.5 | 0.0571*
Cc1ccc(C)c(Nc2ccc(C(=O)NCCc3ccccc3)cn2)c1 | 6.1 | 2.7* | 11.4 | 0.0824
N#Cc1cc([N+](=O)[O-])ccc1NC(=O)COC(=O)CC1CCCC1 | 17.9 | · | · | ·
Nc1nc(-c2ccccc2)cn1N | · | · | 12.3 | ·
Cc1ccc(S(=O)(=O)NCCc2ccncc2)cc1 | · | · | 11.3 | ·
COc1ccc(Cc2nnc(Nc3c(C)cccc3C)o2)cc1OC | 15.1 | 0.247 | 1.7 | ·
O=[N+]([O-])c1cnn(-c2nc(-c3cccs3)cc(C(F)(F)F)n2)c1 | 13.9 | 0.189 | 12.2 | ·
O=C(CN1C(=O)/C(=C\c2ccc(F)cc2)Oc2ccccc21)N1CCN(c2ccccn2)CC1 | 14.1 | 0.427 | 8.3 | ·
O=C(N/N=C/C(Br)=C\c1ccccc1)c1cccs1 | 23.6 | · | 4.1 | ·
CCc1n[nH]c(=S)n1/N=C/c1cc(OC)cc([N+](=O)[O-])c1O | 8.9 | 0.217 | -13.4 | ·
NS(=O)(=O)c1ccc(CCNC(=O)COC(=O)CCc2ccccc2)cc1 | 8.1 | -1.05 | 0.7 | ·
Cc1cc(C=NCCO)c(C)n1-c1cc(Cl)ccc1Cl | 14.2 | · | 3.9 | ·
O=C(COc1ccccc1)Nc1cccc(-c2nnc(-c3ccccc3)o2)c1 | · | · | -2.1 | ·
O=C(N=c1ccn(-c2nc3ccccc3nc2NS(=O)(=O)c2ccc(Cl)cc2)cc1)c1cccs1 | 8.4 | · | 17.9 | ·
CCO[C@H]1c2c(ccc3ccc(=O)oc23)OC(C)(C)[C@H]1O | · | · | 15.8 | ·
Cc1cccc(C(=O)Nc2ccc(S(=O)(=O)N3CCOCC3)cc2C)c1 | · | · | -5.7 | ·
SMILES | Calb biofilm kill | ROMK mod | Pf gametocyte | ROMK hit retest
CCOc1ccccc1CN1CCCC(CNC(=O)Cc2ccc(OC)cc2)C1 (centres undefined) | · | · | -10.7 | ·
Cc1ccccc1OCC(=O)N1CCCCCCC1 | · | · | -1.4 | ·
O=C(CC12CC3CC(CC(C3)C1)C2)NCO | · | 0.109 | · | ·
COc1ccc(-n2c(-c3ccc(Br)cc3)c[n+]3c2CCc2ccccc2-3)cc1 | 25.1 | -2.45 | · | ·
COc1ccc(-c2nc(C)c(C(C)=O)n2O)cc1[N+](=O)[O-] | 7.7 | -0.253 | · | ·
CCCCNC(=O)O[C@H]1C[C@@H]2CCN3C(=O)CCC[C@H]([C@H]1Cc1ccccc1)[C@H]23 | · | · | -21.5 | ·
N#C/C(=C\c1cccs1)C(=O)Nc1ccccn1 | 22.6 | · | 4.3 | ·
COc1ccc(OC)c(C2C(C#N)=C(N)Oc3cc(N)ccc32)c1 (centres undefined) | · | · | 3.6 | ·
Cc1ccc(NS(=O)(=O)c2cccc(C(=O)N/N=C/c3ccc4c(c3)OCCO4)c2)c(C)c1 | 19.7 | 1.63 | · | ·
OC(COCc1ccc(Cl)cc1)CN1CCN(CC(O)COCc2ccc(Cl)cc2)CC1 (centres undefined) | · | -2.98* | 20.1 | 0.0536*
CC(/C=N/NC(=O)c1cc(-c2cccnc2)nc2c1c(C)nn2-c1ccccc1)=C\c1ccccc1 | 26.1 | · | -8.9 | ?
COc1ccc(N2CCN(C(=O)c3ccccc3)CC2)c([N+](=O)[O-])c1 | 4.7 | 0.958 | 6.2 | ·
COCCNC(=O)CCC1CCN(Cc2ccc(-c3ccccc3)cc2)CC1 | · | · | 6.2 | ·
CC(C)(C)c1ccc(OCC(O)CN(CCO)CC(O)Cn2ccc3ccccc32)cc1 (centres undefined) | 2.8 | · | 12.6 | ·
CC1Nc2ncnc(N3CCN(c4ccccc4)CC3)c2N(Cc2ccc(Br)cc2)C1=O (centres undefined) | · | · | 6.8 | ·
COc1ccc2c(N)c(C(=O)NN)[nH]c2c1 | 13.1 | 1.53 | 0.6 | ·
O=C(c1cccc(Cl)c1)N1CCC(=O)N(C(COCc2cccc(Cl)c2)Cc2ccccc2)CC1 (centres undefined) | 6.0 | -2.7 | 24.1 | ·

High-throughput results: PubChem, several laboratories
